# High-throughput results deposited in PubChem by The Scripps Research Institute Molecular Screening Center.
# TDP2 inh: TDP2 (human) inhibition, absorbance primary screen | O95551 | recombinant TDP2, T5PNP hydrolysis, p-nitrophenol absorbance 415 nm | inhibition, % at 12.8 µM | hit rate 0.34% among 370,000 | AID 720702;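 active = inhibition above the mean of all tested compounds plus 3 SD, set per campaign, cut at about 25% in these data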;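 note: 0% = DMSO with enzyme and 100% = buffer with substrate but no TDP2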
#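 Test system: human TDP2 enzyme; Input: 120 nM TDP2 per well; Buffer or medium: Mg2+-containing Tris-HCl buffer, pH 7.5; Reagent: 5 mM T5PNP; Dosing: 12.8 µM single point, 1% DMSO; Incubation: reaction 2 h, 37 °C; Detection: p-Nitrophenol epi absorbance; Read-out: % inhibition relative to enzyme-containing and enzyme-free wells; Replicates: single well per compound.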
# LEDGF integ inh: blocks HIV-1 LEDGF/p75-dependent DNA integration. TR-FRET IN-LEDGF/p75 DNA integration, Eu/Cy5. hit rate 0.64% among 370,000. inhibition, % at 3.7 µM;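 active = inhibition above the screen-wide mean plus 3 SD, cut at about 13% in these data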;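 note: signal is the Cy5 over europium emission ratio at 671 and 618 nm; 0% = plate median of compound wells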
# SIAE primary: human SIAE inhibition, primary screen | AID 1053197 | inhibition, % at 9.66 µM | Q9HAT2 | SIAE FP-Rh probe binding, fluorescence polarization | hit rate 0.69% among 370,000;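 active = inhibition above a cutoff: mean of compounds within the control limits plus 3 SD of those, cut at about 17% in these data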;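 note: 0% = plate median of compound wells and 100% = probe without SIAE protein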
# mABHD4 FP: inhibits mouse alpha/beta hydrolase domain 4; inhibition, % at 8.92 µM; hit rate 0.54% among 370,000; Q8VD66; purified mABHD4, FP-Rh probe fluorescence polarization; AID 720543;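 active = inhibition exceeding the mean over every tested compound plus 3 SD, cut at about 30% in these data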;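 note: 0% = plate median of compound wells and 100% = S159A mutant with DMSO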
#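 Assay system: wild-type mouse ABHD4 protein; compound: single nominal dose of 8.92 µM, 0.89% DMSO final; schedule: 45 min + 60 min at 25 °C; measured by: FP readout, ex 525 nm / em 598 nm; evaluation: % inhibition of FP-Rh probe binding versus controls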
# TCR-CD3 inh: human TCR-CD3 binding inhibition. AID 651800. TAMRA-labeled TCR probe fluorescence, biochemical. hit rate 0.37% among 360,000. inhibition, % at 9.4 µM;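 note: recombinant mutant TCR 2C K166C tagged with TAMRA read by polarization; 0% = receptor in buffer alone and 100% = receptor with positive control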
# HTRA1 inh: HTRA1 (human) protease inhibition | inhibition, % at 5.96 µM | Q92743 | hit rate 0.5% among 340,000 | AID 504803 | recombinant HTRA1, FP-rhodamine activity-based probe, fluorescence polarization; in the data active = inhibition above about 36%;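 note: 0% = enzyme with DMSO and 100% = wells lacking enzyme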
# Target sequence (Q92743 whole entry, looked up): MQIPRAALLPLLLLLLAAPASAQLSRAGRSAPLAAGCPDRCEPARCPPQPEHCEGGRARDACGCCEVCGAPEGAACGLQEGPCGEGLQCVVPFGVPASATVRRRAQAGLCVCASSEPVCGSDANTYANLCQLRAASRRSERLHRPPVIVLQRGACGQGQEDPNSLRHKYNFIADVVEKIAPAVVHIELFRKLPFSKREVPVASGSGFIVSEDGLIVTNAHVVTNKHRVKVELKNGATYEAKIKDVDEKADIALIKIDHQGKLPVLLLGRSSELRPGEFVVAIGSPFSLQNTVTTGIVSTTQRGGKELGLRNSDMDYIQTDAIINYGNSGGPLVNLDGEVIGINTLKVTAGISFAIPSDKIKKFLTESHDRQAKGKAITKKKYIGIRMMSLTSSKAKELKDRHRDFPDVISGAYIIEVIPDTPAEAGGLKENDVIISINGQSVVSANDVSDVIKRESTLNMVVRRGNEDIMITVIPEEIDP
# BSA TAMRA ctr: BSA probe counter-screen for TCR-CD3 inhibitors. shares compounds with TCR-CD3 inh. TAMRA-labeled BSA probe fluorescence counterscreen. inhibition, % at 9.4 µM. hit rate 10% among 1,200. AID 652035; in the data active = inhibition above about 23%;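 note: 0% = buffer low control and 100% = reference high control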
# TCR-CD3 inh conf: TCR-CD3 interaction inhibition, confirmation | shares compounds with TCR-CD3 inh | TAMRA-labeled TCR probe fluorescence binding assay | inhibition, % at 9.4 µM | hit rate 48% among 1,200 | AID 652036
# mABHD4 conf: confirmation of mouse ABHD4 inhibitors | shares compounds with mABHD4 FP | purified mABHD4, FP-Rh probe fluorescence polarization | inhibition, % at 8.92 µM | hit rate 55% among 1,800;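 active = mean inhibition across replicates above the hit cutoff set in the primary screen, cut at about 30% in these data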;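 note: 0% = wild-type ABHD4 with DMSO and 100% = catalytically dead S159A mutant with DMSO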
# IN multimer act: HIV-1 integrase multimerization activation, counter-screen; shares compounds with LEDGF integ inh; TR-FRET HIV-1 integrase multimerization, biochemical; activation, % at 7.7 µM; hit rate 17% among 2,000; in the data active = activation above about 8.9%
# TRFRET interf: TR-FRET optical interference, LEDGF/p75 integration counter-screen. shares compounds with LEDGF integ inh. TR-FRET optical interference counterscreen, HIV-1 IN multimerization. inhibition, % at 7.7 µM. 2,000 tested, under 10 active;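 active = inhibition above the mean over all tested compounds plus 3 SD, which no compound reached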;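 note: 0% = integrase with antibodies and DMSO and 100% = antibodies without integrase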
# LEDGF integ conf: LEDGF/p75-dependent HIV-1 integration inhibition, confirmation; shares compounds with LEDGF integ inh; TR-FRET LEDGF/p75-dependent HIV-1 integration, biochemical; inhibition, % at 3.7 µM; hit rate 36% among 2,000; AID 1053136; in the data active = inhibition above about 14%
# SIAE inh conf: confirmation of human SIAE inhibitors | inhibition, % at 9.66 µM | hit rate 13% among 2,300 | SIAE FP-Rh activity-based probe, fluorescence polarization | shares compounds with SIAE primary;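 active = mean inhibition of the replicates above the hit cutoff set in the primary screen, cut at about 17% in these data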;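 note: 0% = SIAE with DMSO and probe and 100% = probe without SIAE; inhibitors lower polarization as more probe stays unbound to SIAE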
# * marks the source's active call; other numbers are inactive results; / = no result given. Hits are enriched below; roughly 2.2% of the tested compounds scored in any of these assays. Cut-off read from the data, not from the text of the source, unless noted: active = inhibition above about 19%; inactive = the rest.
SMILES,TDP2 inh,LEDGF integ inh,SIAE primary,mABHD4 FP,TCR-CD3 inh,HTRA1 inh,BSA TAMRA ctr,TCR-CD3 inh conf,mABHD4 conf,SIAE inh conf,others
CCC(NS(=O)(=O)c1cccs1)c1ccc(C)cc1 (configuration not stated),-10,3,-4,6,1,0,/,/,/,/,
CCOC(=O)CC[C@@]1(C(=O)OCC)C[C@@H](CC(=O)NCCCOC)C(=O)N2CCCC=C21,1,-4,-6,0,/,/,/,/,/,/,
COc1ccc2c(c1)CCC1(C)CC(=O)C(Br)=C21 (configuration not stated),-8,-1,-5,-3,-1,-2,/,/,/,/,
O=C(CCC(=O)Nc1cccc(Cl)c1)N/N=C/c1cc([N+](=O)[O-])ccc1O,-6,-7,18*,7,28*,5,-2,41*,/,-4,
O=c1c2ccccc2nc(COc2ccccc2)n1/N=C/c1ccc(O)cc1O,-19,2,4,12,21*,13,-9,21*,/,/,
O=c1c2ccccc2nc(COc2ccccc2)n1/N=C/c1c[nH]c2ccccc12,-1,1,-2,-5,4,-1,/,/,/,/,
C=CCN(c1nc(C)cc(OC)n1)S(=O)(=O)c1ccccc1,4,6,5,-1,10,-1,/,/,/,/,
CSc1nnc(-c2ccco2)c(-c2ccco2)n1,23,27*,14,40*,14,20,/,/,46*,/,IN multimer act=5;TRFRET interf=-26;LEDGF integ conf=45*
CCCCCCCCN1CCS(=O)(=O)N(Cc2ccc(C(F)(F)F)cc2)C(C(=O)OC)C1 (configuration not stated),4,-1,-2,0,/,/,/,/,/,/,
COC(=O)c1ccc2c(C3(c4c[nH]c5ccccc45)CCN(C(=O)OC(C)(C)C)CC3)c[nH]c2c1,6,-4,-11,-44,/,/,/,/,/,/,
O=C(CN1C(=O)/C(=C2/SC(=S)N(CCS(=O)(=O)O)C2=O)c2ccccc21)Nc1cccc(C(F)(F)F)c1,0,7,22*,85*,15,-4,/,/,93*,22*,
CC(C)(C)c1ccc(C(=O)NC(=S)NNC(=O)c2cccs2)cc1,-1,1,5,10,-2,15,/,/,/,/,
O=C(N/N=C/c1ccoc1)c1ccccc1O,6,-2,19*,8,25*,24,-19,15,/,16,
O=C(N/N=C/c1cn(Cc2cccc(F)c2)c2ccccc12)c1cc(O)cc(O)c1,7,39*,37*,26,47*,4,-5,27*,/,1,
COCCCNC(=O)C[C@@H]1C[C@@]2(C(=O)OC)CCCCC=C2N(Cc2ccccc2)C1=O,-17,2,-9,-7,-4,/,/,/,/,/,
O=C(CCn1nnc2ccccc21)N1CCN(c2ccc(F)cc2)CC1,5,-2,3,7,/,/,/,/,/,/,
CCOC(=O)C1CCCN(C(=O)C2COc3ccccc3O2)C1 (configuration not stated),9,1,108*,45*,28*,-4,-1,-5,-1,9,
NNC(=O)c1oc2nc(-c3ccco3)cc(-c3ccco3)c2c1N,3,64*,50*,21,25*,/,-2,14,/,74*,IN multimer act=11*;TRFRET interf=-55;LEDGF integ conf=11
Cn1c(=O)cc2c3c(c(N4CCCCC4)ccc31)C(=O)c1ccccc1-2,17,-4,53*,104*,58*,/,93*,55*,100*,24*,
COC(=O)C1CN(Cc2cn(Cc3ccc(Cl)cc3)nn2)CCS(=O)(=O)N1Cc1ccc(Cl)cc1 (configuration not stated),-5,-1,0,4,/,/,/,/,/,/,
CCC(=O)Nc1nc2ccccc2n1CCN1CCOCC1,-7,-5,-1,0,8,4,/,/,/,/,
CSc1ncnc2c1ncn2CCCNCCc1ccccn1,-1,2,5,-1,-8,-3,/,/,/,/,
O=C(NC1CCCC1)N1CCC(c2nc3ccc(Cl)cc3[nH]2)CC1,8,-1,0,-4,/,/,/,/,/,/,
CCOC(=O)C(CNc1ccc(O)cc1)NC(=O)c1ccccc1 (configuration not stated),13,6,91*,84*,65*,/,15,8,22,8,
CCCCC1OC2(C)OC(=N)C1(C#N)C(C#N)(C#N)C2c1ccccc1 (configuration not stated),2,1,38*,30*,20*,6,4,6,10,2,
SMILES,TDP2 inh,LEDGF integ inh,SIAE primary,mABHD4 FP,TCR-CD3 inh,HTRA1 inh,BSA TAMRA ctr,TCR-CD3 inh conf,mABHD4 conf,SIAE inh conf,others
COc1ccc(C(=O)OCC(=O)Nc2ncc([N+](=O)[O-])s2)cc1OC,-11,8,-12,38*,21*,9,-19,8,25,/,
CCn1c(CSc2nnc(-c3ccncc3)n2CCOC)nc2cc(C(=O)O)ccc21,-3,6,19*,13,32*,27,160*,109*,/,38*,
Cc1ccc(OCC(=O)N(C)CC(=O)NCc2ccco2)c(Br)c1,-4,2,-12,6,5,2,/,/,/,/,
Fc1cccc(Cc2c(-c3cccc(Cl)c3)nc3c(Cl)cc(C(F)(F)F)cn23)c1,3,0,-3,-13,-6,/,/,/,/,/,
CCCCCCC/C=C(\C)[C@@H](O)[C@@H](C)C(=O)N1CCC[C@@H]1C(=O)O[C@H](C(=O)O[C@@H](C)C(=O)O)[C@@H](C)CC,-8,3,7,17,/,/,/,/,/,/,
O=C(N/N=C/c1c(O)n(-c2ccc(Cl)cn2)c(=O)c2ccccc12)C1CC1,-1,-6,12,10,23*,10,-11,26*,/,/,
COC(=O)c1c(C)[nH]c(C(=O)CN(C)CC(=O)Nc2cccc(F)c2)c1C,-8,4,-6,-4,4,-6,/,/,/,/,
Cc1cc2c(c(=O)o1)C(c1ccc([N+](=O)[O-])o1)C(C#N)=C(N)O2 (configuration not stated),6,15*,23*,32*,38*,/,5,11,-11,0,IN multimer act=4;TRFRET interf=-21;LEDGF integ conf=9
